Test results as given in ChEMBL document CHEMBL1136028, “Design and synthesis of orally bioavailable inhibitors of inducible nitric oxide synthase. Part 1: synthesis and biological evaluation of dihydropyridin-2-imines” (Bioorg Med Chem Lett, 2002).

How the values were obtained:
Mus musculus [1] = assay: The dose required for 50% inhibition of NOx accumulation in mice induced by LPS treatment after subcutaneous administration; format: functional; conditions: sc, read-out: ID50 (the source's name)
[2] = biological target: Nitric oxide synthase (inducible and endothelial) (Homo sapiens) (UniProt P35228+P29474); assay: Selectivity was evaluated as the rate of the IC50 values for heNOS and hiNOS.; format: protein assay
[3] = Ratio of MTD/ID50 for NOx accumulation in mice; format: functional
Outline: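 Balb/c mice, 7 weeks old, got LPS 10 mg/kg iv, then test compound or saline sc 3 h later. Plasma was taken from the abdominal aorta at 6 h, and NOx accumulated over 3 h was measured. ID50 is the sc dose halving LPS-induced NOx. MTD is the highest iv dose in normal mice with no death within 24 h. Ratio is MTD/ID50.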

Mus musculus [4] = assay: Maximum tolerated dose (MTD) at which no death was observed within 24 hr after intravenous administration.; format: functional
Outline: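 Normal mice (mouse acute toxicity) given a single intravenous dose of test compound. MTD taken as the maximum dose at which no death was observed within 24 h after injection.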

[5] = biological target: T1, Nitric oxide synthase, inducible (Homo sapiens, UniProt P35228); assay: Concentration required to inhibit human Inducible nitric oxide synthase over expressed in A549 cells; format: cell-based
T1 sequence (P35228 whole entry): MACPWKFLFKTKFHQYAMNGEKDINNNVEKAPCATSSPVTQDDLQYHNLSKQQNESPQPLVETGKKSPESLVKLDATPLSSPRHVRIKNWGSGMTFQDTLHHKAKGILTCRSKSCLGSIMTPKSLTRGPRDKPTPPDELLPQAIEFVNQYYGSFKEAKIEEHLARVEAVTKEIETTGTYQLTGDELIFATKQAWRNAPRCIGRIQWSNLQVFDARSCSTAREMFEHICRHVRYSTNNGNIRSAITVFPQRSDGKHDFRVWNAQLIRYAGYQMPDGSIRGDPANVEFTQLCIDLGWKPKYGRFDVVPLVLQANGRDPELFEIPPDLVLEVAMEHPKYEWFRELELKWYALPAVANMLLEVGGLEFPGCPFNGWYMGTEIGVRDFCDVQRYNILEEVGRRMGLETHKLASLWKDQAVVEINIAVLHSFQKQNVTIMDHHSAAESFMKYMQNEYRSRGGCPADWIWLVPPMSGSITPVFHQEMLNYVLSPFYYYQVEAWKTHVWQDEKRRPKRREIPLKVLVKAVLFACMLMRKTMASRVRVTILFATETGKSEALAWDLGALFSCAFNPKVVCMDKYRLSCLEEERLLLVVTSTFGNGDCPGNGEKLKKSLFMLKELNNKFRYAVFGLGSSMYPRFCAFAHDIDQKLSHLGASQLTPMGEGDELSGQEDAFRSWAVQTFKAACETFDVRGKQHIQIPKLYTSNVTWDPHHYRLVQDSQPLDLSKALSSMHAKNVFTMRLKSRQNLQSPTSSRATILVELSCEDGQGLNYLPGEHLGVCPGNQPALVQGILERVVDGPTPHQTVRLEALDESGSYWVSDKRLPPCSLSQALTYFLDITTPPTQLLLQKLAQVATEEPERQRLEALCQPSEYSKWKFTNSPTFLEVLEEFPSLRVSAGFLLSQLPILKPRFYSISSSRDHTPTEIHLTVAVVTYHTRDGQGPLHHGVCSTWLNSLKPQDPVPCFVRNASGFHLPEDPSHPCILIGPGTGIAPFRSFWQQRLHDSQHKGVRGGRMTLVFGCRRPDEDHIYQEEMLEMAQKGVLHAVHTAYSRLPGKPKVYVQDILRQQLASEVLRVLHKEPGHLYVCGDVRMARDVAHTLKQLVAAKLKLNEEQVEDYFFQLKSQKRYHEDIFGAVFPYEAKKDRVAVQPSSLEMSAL
Outline: (§1)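 Human iNOS was induced in A549 cells by LPS plus cytokines (10 ng/mL TNF-a, 5 ng/mL IL-1b, 100 ng/mL interferon-g), then partially purified on 2',5'-ADP-Sepharose. Activity was read as conversion of [14C]-L-arginine to L-citrulline at several inhibitor and L-arginine levels. Ki and mode of inhibition came from Dixon and Lineweaver–Burk plots.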

Nitric oxide synthase 3 = biological target: T2, Nitric oxide synthase 3 (Homo sapiens, UniProt P29474); assay: Inhibition of human endothelial Nitric Oxide Synthase expressed in Sf-21 cells; design: species or system Sf21
T2 sequence (P29474 whole entry): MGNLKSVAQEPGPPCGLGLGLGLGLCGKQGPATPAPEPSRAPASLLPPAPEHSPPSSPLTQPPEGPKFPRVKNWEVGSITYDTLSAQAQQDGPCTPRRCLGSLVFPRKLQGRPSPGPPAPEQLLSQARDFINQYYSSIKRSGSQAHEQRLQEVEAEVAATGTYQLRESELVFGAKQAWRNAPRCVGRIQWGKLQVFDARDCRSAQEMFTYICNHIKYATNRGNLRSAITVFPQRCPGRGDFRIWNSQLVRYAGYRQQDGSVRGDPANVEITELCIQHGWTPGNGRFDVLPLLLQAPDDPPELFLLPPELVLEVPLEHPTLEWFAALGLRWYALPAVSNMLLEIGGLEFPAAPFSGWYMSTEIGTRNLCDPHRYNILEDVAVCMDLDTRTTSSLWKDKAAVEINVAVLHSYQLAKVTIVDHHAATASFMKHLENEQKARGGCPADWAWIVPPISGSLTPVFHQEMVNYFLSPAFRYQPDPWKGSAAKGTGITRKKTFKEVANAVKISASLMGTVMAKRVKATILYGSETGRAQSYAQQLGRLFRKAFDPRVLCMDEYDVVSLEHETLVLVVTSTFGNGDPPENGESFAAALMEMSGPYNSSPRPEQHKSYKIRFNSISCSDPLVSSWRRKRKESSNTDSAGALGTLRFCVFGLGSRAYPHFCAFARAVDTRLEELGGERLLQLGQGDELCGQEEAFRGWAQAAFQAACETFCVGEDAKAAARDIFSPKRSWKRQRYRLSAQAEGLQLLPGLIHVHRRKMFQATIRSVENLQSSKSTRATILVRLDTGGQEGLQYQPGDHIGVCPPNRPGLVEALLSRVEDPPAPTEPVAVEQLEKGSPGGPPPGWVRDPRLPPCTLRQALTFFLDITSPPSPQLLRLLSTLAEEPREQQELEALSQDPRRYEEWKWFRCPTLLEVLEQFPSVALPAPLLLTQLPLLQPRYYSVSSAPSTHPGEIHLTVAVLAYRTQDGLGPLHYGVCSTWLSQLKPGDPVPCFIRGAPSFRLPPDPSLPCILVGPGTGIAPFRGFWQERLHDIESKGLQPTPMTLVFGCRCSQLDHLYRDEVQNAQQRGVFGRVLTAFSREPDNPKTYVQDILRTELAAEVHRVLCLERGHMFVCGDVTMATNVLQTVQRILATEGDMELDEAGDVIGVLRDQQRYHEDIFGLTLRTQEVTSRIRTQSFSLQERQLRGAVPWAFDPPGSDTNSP
Outline: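 Human eNOS was overexpressed in Sf-21 insect cells by infection with baculovirus carrying heNOS cDNA, then partially purified on 2',5'-ADP-Sepharose. Activity was read as [14C]-L-arginine to L-citrulline conversion at several inhibitor and L-arginine levels. Ki and mode of inhibition came from Dixon and Lineweaver–Burk plots.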

[6] = biological target: T3, Nitric oxide synthase, inducible (Mus musculus, UniProt P29477); assay: The concentration required for inhibition of Inducible nitric oxide synthase in mouse
T3 sequence (P29477 whole entry): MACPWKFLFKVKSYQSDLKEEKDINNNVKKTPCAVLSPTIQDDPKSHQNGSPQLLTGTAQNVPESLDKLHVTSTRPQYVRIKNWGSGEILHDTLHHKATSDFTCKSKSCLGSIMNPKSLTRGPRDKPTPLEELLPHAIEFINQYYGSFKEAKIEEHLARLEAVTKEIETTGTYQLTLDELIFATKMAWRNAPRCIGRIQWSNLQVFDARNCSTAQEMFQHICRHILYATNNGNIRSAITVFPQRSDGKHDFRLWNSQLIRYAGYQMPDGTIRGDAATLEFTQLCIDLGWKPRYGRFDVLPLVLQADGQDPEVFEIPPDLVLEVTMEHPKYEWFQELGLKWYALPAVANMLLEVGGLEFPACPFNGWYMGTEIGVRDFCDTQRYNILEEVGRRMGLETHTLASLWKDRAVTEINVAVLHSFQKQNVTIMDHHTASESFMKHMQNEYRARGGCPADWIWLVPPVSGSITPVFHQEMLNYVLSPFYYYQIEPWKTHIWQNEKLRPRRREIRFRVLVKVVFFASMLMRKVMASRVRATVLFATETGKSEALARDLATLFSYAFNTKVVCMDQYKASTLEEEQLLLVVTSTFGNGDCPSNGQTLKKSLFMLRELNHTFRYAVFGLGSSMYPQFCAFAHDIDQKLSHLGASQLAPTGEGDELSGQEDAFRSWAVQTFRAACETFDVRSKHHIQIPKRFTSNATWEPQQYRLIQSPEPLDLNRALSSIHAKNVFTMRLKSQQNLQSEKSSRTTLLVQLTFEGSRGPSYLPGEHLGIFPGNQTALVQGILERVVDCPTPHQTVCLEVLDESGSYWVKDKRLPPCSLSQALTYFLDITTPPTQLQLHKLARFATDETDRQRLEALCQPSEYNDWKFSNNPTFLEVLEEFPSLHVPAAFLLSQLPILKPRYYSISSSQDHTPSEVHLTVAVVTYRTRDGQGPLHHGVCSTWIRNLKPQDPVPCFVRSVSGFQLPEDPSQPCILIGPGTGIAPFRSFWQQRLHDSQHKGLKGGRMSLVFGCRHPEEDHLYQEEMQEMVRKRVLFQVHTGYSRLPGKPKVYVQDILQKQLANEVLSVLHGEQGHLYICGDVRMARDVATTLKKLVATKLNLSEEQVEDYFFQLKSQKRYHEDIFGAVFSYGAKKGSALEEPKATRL
Outline: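 Enzyme was commercially purchased recombinant mouse iNOS, tested for inhibition by the test compounds.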

[7] = biological target: T4, Nitric oxide synthase 3 (Homo sapiens) (UniProt P29474); assay: Selectivity was evaluated as the rate of the IC50 values for Endothelial Nitric Oxide Synthase and Inducible nitric oxide synthase
T4 sequence (whole entry): T2 sequence (P29474 whole entry)

[8] = biological target: T1, Nitric oxide synthase, inducible; assay: Concentration required to inhibit Inducible nitric oxide synthase over expressed in A549 cells; format: cell-based; outline: as §1

SMILES	Ratio [2]	IC50 [5] [nM]	IC50 (Nitric oxide synthase 3) [nM]	Ratio [7]	IC50 [8] [nM]	ED50 (Mus musculus [1]) [mg/kg]	Ratio [3]	MTD (Mus musculus [4]) [mg/kg]	IC50 [6] [nM]
CC1=CC(N)=NCC1	1.2	200	230	–	–	0.16	130	20	22
CCCC1CC(C)=CC(N)=N1 (centres undefined)	9.7	60	580	–	–	0.36	14	5	100
CC1(C)C=CC(N)=NC1	11.1	2800	31000	–	–	–	–	–	–
C=CCC1CC(C)=CC(N)=N1 (centres undefined)	7.2	–	–	–	–	0.16	–	5	25
CC1=CC(N)=NCC1(C)C	5	420	2100	–	–	0.28	71	20	100
CCC1=CC(=N)NCC1	1.3	1200	1500	–	–	–	–	–	–

Further lines, with some results ahead:

Ratio [2]	IC50 [5] [nM]	IC50 (Nitric oxide synthase 3) [nM]	Ratio [7]	IC50 [8] [nM]	SMILES	ED50 (Mus musculus [1]) [mg/kg]	Ratio [3]	MTD (Mus musculus [4]) [mg/kg]	IC50 [6] [nM]
–	–	240	1.3	180	CC1=CC(N)=NC(C)C1 (centres undefined)	–	–	–	–
–	–	520	1	510	CC1=CC(N)=NCC1C (centres undefined)	–	–	–	–
5.3	1400	7400	–	–	CC1=CC(N)=N[C@@H]2CCCC[C@H]12	–	–	–	–
3	170	510	–	–	CC1=CC(N)=N[C@@H]2CCC[C@H]12	–	–	–	–
0.6	700	440	–	–	CC1=CCN=C(N)C1	–	–	–	–
1	310	320	–	–	CC1=C(C)C(N)=NCC1	–	–	–	–
